Converted amounts (≈) assume the structure as drawn.
Assays:
Assay type in all cases: functional
Staphylococcus aureus = test: Minimum Inhibitory concentration measured against Staphylococcus aureus ATCC 29213
Method in brief: (§1)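 Broth microdilution on cultures kept as frozen stock, grown in Mueller Hinton II medium for 18–24 h at 37 °C. Suspension adjusted to absorbance 0.1 at 650 nm and diluted 1:10 in medium to give the inoculum. Final density 10⁵ cells/mL; plates incubated 24 h at 37 °C.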

Bacteroides fragilis = test: Minimum Inhibitory concentration measured against Bacteroides fragilis ATCC 25285
Method in brief: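 Anaerobic broth microdilution. Grown in brain heart infusion broth with 5 µg/mL hemin and 0.5 µg/mL vitamin K for 48 h at 37 °C under 5% CO₂, 10% H₂, 85% N₂. Adjusted to absorbance 0.1 at 650 nm and diluted 1:10. Final 10⁵ cells/mL; plates incubated anaerobically for 48 h at 37 °C.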

Escherichia coli = test: Minimum Inhibitory concentration measured against Escherichia coli ATCC 1-25922; method in brief: as §1
Streptococcus pyogenes = test: Minimum Inhibitory concentration measured against Streptococcus pyogenes ATCC 6301
Method in brief: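 ATCC 6301 was grown in brain heart infusion broth with 10% heat-inactivated horse serum for 18–24 h at 37 °C. Suspension brought to absorbance 0.1 at 650 nm, then diluted 1:10 in the same medium. Broth microdilution at a final 10⁵ cells/mL, incubated 24 h at 37 °C.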

Pseudomonas aeruginosa = test: Minimum Inhibitory concentration measured against Pseudomonas aeruginosa ATCC 27853; method in brief: as §1
Enterococcus faecalis = test: Minimum Inhibitory concentration measured against Streptococcus faecalis ATCC 29212; method in brief: as §1

Row | SMILES | MIC (Staphylococcus aureus) [mg/L] | MIC (Bacteroides fragilis) [mg/L] | MIC (Escherichia coli) [mg/L] | MIC (Streptococcus pyogenes) [mg/L] | MIC (Pseudomonas aeruginosa) [mg/L] | MIC (Enterococcus faecalis) [mg/L]
1 | CCc1cc(-c2cc3c(cc2F)c(=O)c(C(=O)O)cn3C2CC2)ccn1 | 0.03 (≈ 0.0851 µM) | 1 (≈ 2.84 µM) | 0.125 (≈ 0.355 µM) | 0.25 (≈ 0.709 µM) | 4 (≈ 11.4 µM) | 0.25 (≈ 0.709 µM)
2 | CCn1cc(C(=O)O)c(=O)c2cc(F)c(-c3ccncc3)cc21 | 0.25 (≈ 0.801 µM) | 16 (≈ 51.2 µM) | 0.125 (≈ 0.4 µM) | 2 (≈ 6.4 µM) | 2 (≈ 6.4 µM) | 1 (≈ 3.2 µM)
3 | Cc1cc(-c2cc3c(cc2F)c(=O)c(C(=O)O)cn3C(C)(C)C)cc(C)n1 | 0.03 (≈ 0.0814 µM) | 1 (≈ 2.71 µM) | 0.25 (≈ 0.679 µM) | 0.125 (≈ 0.339 µM) | > 4 | 0.25 (≈ 0.679 µM)
4 | Cc1cc(-c2cc3c(cc2F)c(=O)c(C(=O)O)cn3C2CC2)cc(C)n1 | 0.008 (≈ 0.0227 µM) | 0.5 (≈ 1.42 µM) | 0.03 (≈ 0.0851 µM) | 0.03 (≈ 0.0851 µM) | 2 (≈ 5.68 µM) | 0.06 (≈ 0.17 µM)
5 | CNCc1cc(-c2cc3c(cc2F)c(=O)c(C(=O)O)cn3C2CC2)cc(C)n1 | 0.125 (≈ 0.328 µM) | 2 (≈ 5.24 µM) | 0.016 (≈ 0.0419 µM) | 0.25 (≈ 0.655 µM) | 1 (≈ 2.62 µM) | 0.2 (≈ 0.524 µM)
6 | Cc1ccc(-c2cc3c(cc2F)c(=O)c(C(=O)O)cn3C2CC2)c(C)n1 | 1 (≈ 2.84 µM) | 4 (≈ 11.4 µM) | 0.5 (≈ 1.42 µM) | 8 (≈ 22.7 µM) | > 16 | 4 (≈ 11.4 µM)
7 | Cc1cc(-c2cc3c(cc2F)c(=O)c(C(=O)O)cn3C2CC2)cc(CO)n1 | 0.03 (≈ 0.0814 µM) | 1 (≈ 2.71 µM) | 0.06 (≈ 0.163 µM) | 0.06 (≈ 0.163 µM) | 4 (≈ 10.9 µM) | 0.125 (≈ 0.339 µM)
8 | Cc1cc(-c2cc3c(cc2F)c(=O)c(C(=O)O)cn3-c2ccc(F)cc2)cc(C)n1 | 0.125 (≈ 0.308 µM) | 1 (≈ 2.46 µM) | 0.125 (≈ 0.308 µM) | 1 (≈ 2.46 µM) | 4 (≈ 9.84 µM) | 1 (≈ 2.46 µM)
9 | CCNCc1cc(-c2cc3c(cc2F)c(=O)c(C(=O)O)cn3C2CC2)cc(C)n1 | 0.5 (≈ 1.26 µM) | 8 (≈ 20.2 µM) | 0.06 (≈ 0.152 µM) | 0.5 (≈ 1.26 µM) | 8 (≈ 20.2 µM) | 2 (≈ 5.06 µM)
10 | O=C(O)c1cn(C2CC2)c2cc(N3CCNCC3)c(F)cc2c1=O [CIPROFLOXACIN] | 0.25 (≈ 0.754 µM) | 2 (≈ 6.04 µM) |  | 0.25 (≈ 0.754 µM) |  | 0.5 (≈ 1.51 µM)
11 | CCn1cc(C(=O)O)c(=O)c2ccc(-c3cc(C)nc(C)c3)cc21 [DIMETHYLROSOXACIN] | 0.25 (≈ 0.776 µM) | 16 (≈ 49.6 µM) | 0.25 (≈ 0.776 µM) | 32 (≈ 99.3 µM) | 2 (≈ 6.2 µM) | 1 (≈ 3.1 µM)
12 | CCn1cc(C(=O)O)c(=O)c2cc(F)c(N3CCNCC3)cc21 [NORFLOXACIN] | 2 (≈ 6.26 µM) | 8 (≈ 25.1 µM) | 0.125 (≈ 0.391 µM) | 4 (≈ 12.5 µM) | 2 (≈ 6.26 µM) | 4 (≈ 12.5 µM)

Now from value to compound:

Row | MIC (Staphylococcus aureus) [mg/L] | MIC (Bacteroides fragilis) [mg/L] | MIC (Escherichia coli) [mg/L] | MIC (Streptococcus pyogenes) [mg/L] | MIC (Pseudomonas aeruginosa) [mg/L] | MIC (Enterococcus faecalis) [mg/L] | SMILES
13 | 0.06 (≈ 0.179 µM) | > 4 | 0.25 (≈ 0.748 µM) | 0.5 (≈ 1.5 µM) | > 4 | 0.5 (≈ 1.5 µM) | Cc1cc(-c2ccc3c(=O)c(C(=O)O)cn(C4CC4)c3c2)cc(C)n1
14 | 0.06 (≈ 0.185 µM) | 1 (≈ 3.08 µM) | 0.03 (≈ 0.0925 µM) | 0.25 (≈ 0.771 µM) | 2 (≈ 6.17 µM) | 0.5 (≈ 1.54 µM) | O=C(O)c1cn(C2CC2)c2cc(-c3ccncc3)c(F)cc2c1=O
15 | 0.06 (≈ 0.152 µM) | 2 (≈ 5.06 µM) | 0.06 (≈ 0.152 µM) | 0.5 (≈ 1.26 µM) | 8 (≈ 20.2 µM) | 0.5 (≈ 1.26 µM) | Cc1cc(-c2cc3c(cc2F)c(=O)c(C(=O)O)cn3C2CC2)cc(CN(C)C)n1
16 | 0.016 (≈ 0.0473 µM) | 0.5 (≈ 1.48 µM) | 0.03 (≈ 0.0887 µM) | 0.06 (≈ 0.177 µM) | 2 (≈ 5.91 µM) | 0.06 (≈ 0.177 µM) | Cc1cc(-c2cc3c(cc2F)c(=O)c(C(=O)O)cn3C2CC2)ccn1
17 | 0.03 (≈ 0.0785 µM) | 1 (≈ 2.62 µM) | 0.25 (≈ 0.654 µM) | 0.125 (≈ 0.327 µM) | 8 (≈ 20.9 µM) | 0.125 (≈ 0.327 µM) | COCc1cc(-c2cc3c(cc2F)c(=O)c(C(=O)O)cn3C2CC2)cc(C)n1
18 | 0.03 (≈ 0.0849 µM) | 2 (≈ 5.66 µM) | 0.125 (≈ 0.354 µM) | 0.25 (≈ 0.708 µM) | 8 (≈ 22.6 µM) | 0.125 (≈ 0.354 µM) | Cc1cc(-c2nc3c(cc2F)c(=O)c(C(=O)O)cn3C2CC2)cc(C)n1
19 | 0.016 (≈ 0.0493 µM) | 0.5 (≈ 1.54 µM) | 0.008 (≈ 0.0247 µM) | 0.125 (≈ 0.385 µM) | 1 (≈ 3.08 µM) | 0.25 (≈ 0.771 µM) | O=C(O)c1cn(C2CC2)c2cc(-c3cccnc3)c(F)cc2c1=O
20 | 0.06 (≈ 0.176 µM) | > 4 | 0.25 (≈ 0.732 µM) | 1 (≈ 2.93 µM) | > 4 | 0.5 (≈ 1.46 µM) | CNn1cc(C(=O)O)c(=O)c2cc(F)c(-c3cc(C)nc(C)c3)cc21
21 | 0.008 (≈ 0.0227 µM) |  | 0.06 (≈ 0.17 µM) |  |  |  | Cc1cc(-c2ccc3c(=O)c(C(=O)O)cn(C4CC4)c3c2F)cc(C)n1
22 | 0.008 (≈ 0.0206 µM) | 0.5 (≈ 1.29 µM) | 0.13 (≈ 0.335 µM) | 0.03 (≈ 0.0773 µM) | 8 (≈ 20.6 µM) | 0.06 (≈ 0.155 µM) | Cc1cc(-c2c(F)c(F)c3c(=O)c(C(=O)O)cn(C4CC4)c3c2F)cc(C)n1
23 | 0.03 (≈ 0.0881 µM) | 2 (≈ 5.88 µM) | 0.06 (≈ 0.176 µM) | 0.25 (≈ 0.735 µM) | 4 (≈ 11.8 µM) | 0.25 (≈ 0.735 µM) | CCn1cc(C(=O)O)c(=O)c2cc(F)c(-c3cc(C)nc(C)c3)cc21
24 | 0.06 (≈ 0.164 µM) | 4 (≈ 10.9 µM) | 0.125 (≈ 0.341 µM) | 0.25 (≈ 0.682 µM) | 8 (≈ 21.8 µM) | 0.5 (≈ 1.36 µM) | Cc1cc(-c2cc3c(cc2F)c(=O)c(C(=O)O)cn3C2CC2)c(C)c(C)n1
25 | 0.03 (≈ 0.0887 µM) | 0.25 (≈ 0.739 µM) | 0.03 (≈ 0.0887 µM) | 0.25 (≈ 0.739 µM) | 2 (≈ 5.91 µM) | 0.25 (≈ 0.739 µM) | Cc1ccc(-c2cc3c(cc2F)c(=O)c(C(=O)O)cn3C2CC2)cn1
26 | 0.016 (≈ 0.0473 µM) | 0.25 (≈ 0.739 µM) | 0.06 (≈ 0.177 µM) | 0.06 (≈ 0.177 µM) | 2 (≈ 5.91 µM) | 0.125 (≈ 0.369 µM) | Cc1cncc(-c2cc3c(cc2F)c(=O)c(C(=O)O)cn3C2CC2)c1
27 | 0.5 (≈ 1.7 µM) | 8 (≈ 27.2 µM) | 0.125 (≈ 0.425 µM) | 16 (≈ 54.4 µM) | 16 (≈ 54.4 µM) | 16 (≈ 54.4 µM) | CCn1cc(C(=O)O)c(=O)c2ccc(-c3ccncc3)cc21 [ROSOXACIN]
28 | 0.008 (≈ 0.0216 µM) | 0.125 (≈ 0.338 µM) | 0.06 (≈ 0.162 µM) | 0.016 (≈ 0.0432 µM) | 4 (≈ 10.8 µM) | 0.06 (≈ 0.162 µM) | Cc1cc(-c2c(F)cc3c(=O)c(C(=O)O)cn(C4CC4)c3c2F)cc(C)n1 [WIN-57294]
